Assay results pooled from the literature.
Compare with care: the assays were run in different laboratories.
PDE5A: cGMP-specific 3',5'-cyclic phosphodiesterase (PDE5A, Homo sapiens, UniProt O76074)
HTR2A: 5-hydroxytryptamine receptor 2A (HTR2A, Homo sapiens, UniProt P28223)
PROC: Vitamin K-dependent protein C (PROC, Homo sapiens, UniProt P04070)

SMILES	target	read-out	action	technique	tested at	inhibition
CC(C)[C@H](NC(=O)OCc1ccccc1)C(=O)N[C@@H](CCCN=C(N)N)C(=O)N1CCC[C@H]1C(=O)N[C@@H](CCCN=C(N)N)C(=O)CF	Mucosa-associated lymphoid tissue lymphoma translocation protein 1 (MALT1, Homo sapiens, UniProt Q9UDY8)	enzyme activity	inhibitor	–	1 nM	9%
COCc1c(-c2cc3cc(C)cc(OC)c3s2)c2c(N)ncnn2c1CN1CCNC(=O)C1	PDE5A	enzyme activity	inhibitor	–	10 µM	8%
CN(CCN1CCC(OC(=O)Nc2ccccc2-c2ccccc2)CC1)C(=O)c1ccc(CN2CCC(C(N)=O)CC2)cc1	Corticotropin-releasing factor receptor 1 (Rattus norvegicus, UniProt P35353)	ligand displacement	–	radioligand	1 µM	-2%
O[C@H]1[C@H](n2cnc3c(NC(C4CCCCC4)C4CCCCC4)nc(Cl)nc32)[C@H]2C[C@@]2(CCl)[C@H]1O	HTR2A	ligand displacement	–	radioligand	10 µM	21%
N=C(N)c1ccc2cc(OC(=O)c3ccc(N=C(N)N)cc3)ccc2c1	Caspase-6 (CASP6, Homo sapiens, UniProt P55212)	enzyme activity	inhibitor	–	10 µM	4%
Cn1cc(-c2cc(F)cc(N3CCn4c(cc5c4CCCC5)C3=O)c2CO)cc(Nc2ccc(N3CCN(C4COC4)CC3)cn2)c1=O	Phosphatidylinositol 4-phosphate 3-kinase C2 domain-containing subunit beta (PIK3C2B, Homo sapiens, UniProt O00750)	enzyme activity	inhibitor	–	0.1 µM	10%
COc1cc(Nc2ncc(F)c(Nc3ccc4c(n3)NC(=O)C(C)(C)O4)n2)cc(OC)c1OC	Serine/threonine-protein kinase VRK2 (VRK2, Homo sapiens, UniProt Q86Y07)	binding	–	–	10 µM	0%
CN(C)C(=O)COC(=O)Cc1ccc(OC(=O)c2ccc(NC(=N)N)cc2)cc1	PROC	enzyme activity	inhibitor	–	10 µM	77%
OC[C@@]12C[C@@H]1[C@@H](n1cnc3c(NC(C4CCCC4)C4CCCC4)nc(Cl)nc31)[C@H](O)[C@@H]2O	HTR2A	ligand displacement	–	radioligand	10 µM	22%
CC(C)N1CCC[C@H]1CNC(=O)c1cn(C2CCCC2)c(=O)c2c1c1ccccc1n2C	Endothelin-1 receptor (EDNRA, Homo sapiens, UniProt P25101)	ligand displacement	–	radioligand	10 µM	11%
CCN(CC)CCCC[C@H](NC(=O)[C@H](CC(C)C)NC(=O)[C@H](C)NC(=O)[C@H](Cc1ccccc1)NC(=O)c1ccc(C(C)(C)C)cc1)C(=O)N[C@@H](CO)C(=O)OC	Adenosine receptor A2a (ADORA2A, Homo sapiens, UniProt P29274)	ligand displacement	–	radioligand	10 µM	-2%
c1ccc(C(NCCNC(c2ccccc2)c2ccccc2)c2ccccc2)cc1	PDE5A	enzyme activity	inhibitor	–	10 µM	0%
CC(C)Cn1cnc2c(N)nc3ccccc3c21	Sigma non-opioid intracellular receptor 1 (SIGMAR1, Homo sapiens, UniProt Q99720)	ligand displacement	–	radioligand	10 µM	15%
CCOC(=O)c1ccc(OC(=O)CCCCCNC(=N)N)cc1	PROC	enzyme activity	inhibitor	–	10 µM	99%
C#Cc1n[nH]c2c(-c3cn(C(C)c4ccccn4)c(=O)[nH]c3=O)cc(F)cc12 (centres unmarked)	Cytoplasmic tyrosine-protein kinase BMX (BMX, Homo sapiens, UniProt P51813)	enzyme activity	inhibitor	–	1 µM	0.9%
[H]/N=C(/N)c1ccc(NCc2nc3cc(C(=O)N(CCC(=O)O)c4ccccn4)ccc3n2C)cc1	PROC	enzyme activity	inhibitor	–	2 µM	43%
Cc1ncc(C)n2nc(/C=C/c3nc(N4CCCC4)cc(N4CCOCC4)n3)nc12	PDE5A	enzyme activity	inhibitor	–	10 µM	38%
CC(C)=CCCC1(C)C=Cc2c(O)c3c(c(CC=C(C)C)c2O1)OC12C(=CC4CC1C(C)(C)OC2(C/C=C(/C)C(=O)O)C4O)C3=O (centres unmarked)	Histone-lysine N-methyltransferase EHMT1 (EHMT1, Homo sapiens, UniProt Q9H9B1)	cell-free assay	–	–	10 µM	-4%
Cn1cc(-c2cccc(N3CCc4c(sc5c4CC(C)(C)C5)C3=O)c2CO)cc(Nc2ccncn2)c1=O	Sphingosine kinase 1 (SPHK1, Homo sapiens, UniProt Q9NYA1)	enzyme activity	inhibitor	–	1 µM	5%
O=C(Nc1cccnn1)N1CCN([C@@H]2CCOc3cc(C(F)(F)F)ccc32)CC1	Histamine H4 receptor (HRH4, Homo sapiens, UniProt Q9H3N8)	cell-free assay	–	–	20 µM	4%
